Calls of active or inactive are those of the source. The calls are words filed in the database; no cut-off is given here.
What was measured:
786-0 = assay: Growth inhibition of human 786-0 cells; type: functional
HT-29 = assay: Growth inhibition of human HT29 cells; type: functional
BT-549 = assay: Growth inhibition of human BT549 cells; type: functional
DU-145 = assay: Growth inhibition of human DU145 cells; type: functional
COLO 205 = assay: Growth inhibition of human COLO205 cells; type: functional
UACC-257 = assay: Growth inhibition of human UACC257 cells; type: functional
M14 = assay: Growth inhibition of human M14 cells; type: functional
KM12 = assay: Growth inhibition of human KM12 cells; type: functional
Hs-578T = assay: Growth inhibition of human HS578T cells; type: functional
NCI-H226 = assay: Growth inhibition of human NCI-H226 cells; type: functional
RXF 393 = assay: Growth inhibition of human RXF393 cells; type: functional
K562 = assay: Growth inhibition of human K562 cells; type: functional
NCI-H522 = assay: Growth inhibition of human NCI-H522 cells; type: functional
T47D [1] = assay: Inhibition of 1,10-phenanthroline-induced VEGF protein secretion in human T47D cells at 10 uM after 16 hrs by ELISA; type: functional, cell-based
Summary of the method: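 T47D cells stimulated with 1,10-phenanthroline, compound at 10 μM; secreted VEGF in conditioned media by ELISA, normalized to cell-lysate protein.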

MDA-MB-231 = assay: Growth inhibition of human MDA-MB-231 cells; type: functional
SNB-19 = assay: Growth inhibition of human SNB19 cells; type: functional
PC-3 = assay: Growth inhibition of human PC3 cells; type: functional
CAKI-1 = assay: Growth inhibition of human CAKI1 cells; type: functional
SK-OV-3 = assay: Growth inhibition of human SK-OV3 cells; type: functional
[2] = target: Hypoxia inducible factors; HIF-1-alpha, HIF-2-alpha (Homo sapiens, UniProt Q16665+Q99814); assay: Inhibition of HIF1 activation in human T47D cells by TK-luciferase assay; type: cell-based
Summary of the method: (§1)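 HIF-1 reporter (pHRE-TK-Luc) assays in transfected PC-3 or T47D cells; HIF-1 induced by hypoxia or by the hypoxia mimetic 1,10-phenanthroline (10 μM); compounds at half-log concentrations; luciferase activity measured; IC50 from experiments in triplicate.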

HCT-15 = assay: Growth inhibition of human HCT15 cells; type: functional
SNB-75 = assay: Growth inhibition of human SNB75 cells; type: functional
T47D [3] = assay: Growth inhibition of human T47D cells; type: functional
HCC 2998 = assay: Growth inhibition of human HCC2998 cells; type: functional
[4] = Inhibition of 1,10-phenanthroline-induced HIF1 activation in T47D cells by TK-luciferase assay; type: cell-based; conditions: Homo sapiens; summary of the method: as §1
Malme-3M = assay: Growth inhibition of human MALME-3M cells; type: functional
SK-MEL-2 = assay: Growth inhibition of human SK-MEL2 cells; type: functional
A498 = assay: Growth inhibition of human A498 cells; type: functional
ACHN = assay: Growth inhibition of human ACHN cells; type: functional
SK-MEL-5 = assay: Growth inhibition of human SK-MEL5 cells; type: functional
SN12C = assay: Growth inhibition of human SN12C cells; type: functional
[5] = Inhibition of HIF1 activation in PC3 cells by TK-luciferase assay; type: cell-based; conditions: Homo sapiens, PC-3; summary of the method: as §1
HCT-116 = assay: Growth inhibition of human HCT116 cells; type: functional
NCI-H322M = assay: Growth inhibition of human NCI-H322M cells; type: functional
HOP-92 = assay: Growth inhibition of human HOP92 cells; type: functional
MCF7 = assay: Growth inhibition of human MCF7 cells; type: functional
SK-MEL-28 = assay: Growth inhibition of human SK-MEL28 cells; type: functional
SR = assay: Growth inhibition of human SR cells; type: functional
EKVX = assay: Growth inhibition of human EKVX cells; type: functional
SF-295 = assay: Growth inhibition of human SF295 cells; type: functional
UO-31 = assay: Growth inhibition of human UO31 cells; type: functional
[6] = read-out: Log LC50 (the source's name) (converted)

COc1cc(O)cc2cc3oc(C)cc(=O)c3c(O)c12
GI50 (786-0): 20 µM
LC50 (786-0): > 100 µM
TGI (786-0; read-out: Log TGI (converted)): 50.1 µM
GI50 (HT-29): 29.5 µM
CC50 (HT-29; [6]): > 100 µM
TGI (HT-29; read-out: Log TGI (converted)): > 100 µM
GI50 (BT-549): 20.4 µM
LC50 (BT-549): > 100 µM
TGI (BT-549; read-out: Log TGI (converted)): > 100 µM
GI50 (DU-145): 21.9 µM
CC50 (DU-145; [6]): > 100 µM
TGI (DU-145; read-out: Log TGI (converted)): 70.8 µM
GI50 (COLO 205): 20.4 µM
CC50 (COLO 205; [6]): > 100 µM
TGI (COLO 205; read-out: Log TGI (converted)): 55 µM
GI50 (UACC-257): 45.7 µM
LC50 (UACC-257): > 100 µM
TGI (UACC-257; read-out: Log TGI (converted)): > 100 µM
GI50 (M14): 20 µM
LC50 (50% lethal concentration) (M14): > 100 µM
TGI (M14; read-out: Log TGI (converted)): 45.7 µM
GI50 (KM12): 18.6 µM
CC50 (KM12; [6]): 85.1 µM
TGI (KM12; read-out: Log TGI (converted)): 39.8 µM
GI50 (Hs-578T): 0.589 µM
LC50 (Hs-578T): > 100 µM
GI50 (NCI-H226): 22.4 µM
CC50 (NCI-H226; [6]): > 100 µM
TGI (NCI-H226; read-out: Log TGI (converted)): > 100 µM
GI50 (RXF 393): 20.4 µM
LC50 (RXF 393): > 100 µM
TGI (RXF 393; read-out: Log TGI (converted)): 53.7 µM
GI50 (K562): 14.8 µM
CC50 (K562; [6]): > 100 µM
TGI (K562; read-out: Log TGI (converted)): 49 µM
GI50 (NCI-H522): 2.19 µM
CC50 (NCI-H522; [6]): 93.3 µM
TGI (NCI-H522; read-out: Log TGI (converted)): 22.9 µM
Activity (T47D [1]): inactive
GI50 (MDA-MB-231): 17.8 µM
LC50 (MDA-MB-231): > 100 µM
TGI (MDA-MB-231; read-out: Log TGI (converted)): > 100 µM
GI50 (SNB-19): 32.4 µM
LC50 (SNB-19): > 100 µM
TGI (SNB-19; read-out: Log TGI (converted)): > 100 µM
GI50 (PC-3): 32.4 µM
LC50 (PC-3): > 100 µM
TGI (PC-3; read-out: Log TGI (converted)): > 100 µM
GI50 (CAKI-1): 42.7 µM
LC50 (CAKI-1): > 100 µM
TGI (CAKI-1; read-out: Log TGI (converted)): > 100 µM
GI50 (SK-OV-3): 31.6 µM
LC50 (SK-OV-3): > 100 µM
TGI (SK-OV-3; read-out: Log TGI (converted)): > 100 µM
IC50 [2]: 3.4 µM
GI50 (HCT-15): 23.4 µM
CC50 (HCT-15; [6]): > 100 µM
TGI (HCT-15; read-out: Log TGI (converted)): 70.8 µM
GI50 (SNB-75): 46.8 µM
LC50 (SNB-75): > 100 µM
TGI (SNB-75; read-out: Log TGI (converted)): > 100 µM
GI50 (T47D [3]): 17.8 µM
LC50 (T47D [3]): > 100 µM
TGI (T47D [3]; read-out: Log TGI (converted)): > 100 µM
GI50 (HCC 2998): 24.5 µM
CC50 (HCC 2998; [6]): > 100 µM
TGI (HCC 2998; read-out: Log TGI (converted)): 64.6 µM
IC50 [4]: 0.9 µM
GI50 (Malme-3M): 35.5 µM
CC50 (Malme-3M; [6]): > 100 µM
TGI (Malme-3M; read-out: Log TGI (converted)): 95.5 µM
GI50 (SK-MEL-2): 4.9 µM
LC50 (SK-MEL-2): > 100 µM
TGI (SK-MEL-2; read-out: Log TGI (converted)): 35.5 µM
GI50 (A498): 0.617 µM
LC50 (A498): > 100 µM
TGI (A498; read-out: Log TGI (converted)): 11.7 µM
GI50 (ACHN): 17 µM
CC50 (ACHN; [6]): > 100 µM
TGI (ACHN; read-out: Log TGI (converted)): > 100 µM
GI50 (SK-MEL-5): 0.457 µM
LC50 (SK-MEL-5): 34.7 µM
TGI (SK-MEL-5; read-out: Log TGI (converted)): 12 µM
GI50 (SN12C): 32.4 µM
LC50 (SN12C): > 100 µM
TGI (SN12C; read-out: Log TGI (converted)): > 100 µM
IC50 [5]: 3.3 µM
GI50 (HCT-116): 14.5 µM
CC50 (HCT-116; [6]): 63.1 µM
TGI (HCT-116; read-out: Log TGI (converted)): 30.2 µM
GI50 (NCI-H322M): 26.9 µM
CC50 (NCI-H322M; [6]): > 100 µM
TGI (NCI-H322M; read-out: Log TGI (converted)): 95.5 µM
GI50 (HOP-92): 30.9 µM
CC50 (HOP-92; [6]): > 100 µM
TGI (HOP-92; read-out: Log TGI (converted)): > 100 µM
GI50 (MCF7): 31.6 µM
LC50 (MCF7): > 100 µM
TGI (MCF7; read-out: Log TGI (converted)): > 100 µM
GI50 (SK-MEL-28): 24 µM
CC50 (SK-MEL-28; [6]): > 100 µM
TGI (SK-MEL-28; read-out: Log TGI (converted)): 63.1 µM
GI50 (SR): 15.1 µM
CC50 (SR; [6]): > 100 µM
TGI (SR; read-out: Log TGI (converted)): 41.7 µM
GI50 (EKVX): 37.2 µM
CC50 (EKVX; [6]): > 100 µM
TGI (EKVX; read-out: Log TGI (converted)): > 100 µM
GI50 (SF-295): 30.2 µM
LC50 (SF-295): > 100 µM
TGI (SF-295; read-out: Log TGI (converted)): > 100 µM
GI50 (UO-31): 5.13 µM
LC50 (UO-31): > 100 µM
TGI (UO-31; read-out: Log TGI (converted)): 37.2 µM

Reference: ChEMBL document CHEMBL1141286, “Benzochromenones from the marine crinoid Comantheria rotula inhibit hypoxia-inducible factor-1 (HIF-1) in cell-based reporter assays and differentially suppress the growth of certain tumor cell lines” (J Nat Prod, 2007)
